# Rows were chosen to be rich in hits. Some 1.9% of all compounds tested hit in one or more screens of this group.
# M4 PAM – potentiates acetylcholine response at human M4 receptor; CHO-K1 hM4/Gqi5, Fluo-8 calcium fluorescence, ACh EC20; 0% = ACh EC20, 100% = maximal ACh; activation, % at 3 µM; 360,000 compounds, 0.4% hits; P08173;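 active means activation above its plate's cutoff, the mean activation of sample wells plus 3 SD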
# M5 antag – CHRM5 antagonism in calcium assay; CHO-hM5 cells, Fluo-8 calcium fluorescence, ACh EC80; inhibition, % at 3 µM; 360,000 compounds, 0.59% hits; AID 624040;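 active means inhibition above a per-plate cutoff, the mean of that plate's test compounds plus 3 SD, cut at about 27% in these data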;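 further: 0% = acetylcholine EC80 with DMSO and 100% = DMSO without agonist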
# Target sequence (P08912 whole entry, looked up): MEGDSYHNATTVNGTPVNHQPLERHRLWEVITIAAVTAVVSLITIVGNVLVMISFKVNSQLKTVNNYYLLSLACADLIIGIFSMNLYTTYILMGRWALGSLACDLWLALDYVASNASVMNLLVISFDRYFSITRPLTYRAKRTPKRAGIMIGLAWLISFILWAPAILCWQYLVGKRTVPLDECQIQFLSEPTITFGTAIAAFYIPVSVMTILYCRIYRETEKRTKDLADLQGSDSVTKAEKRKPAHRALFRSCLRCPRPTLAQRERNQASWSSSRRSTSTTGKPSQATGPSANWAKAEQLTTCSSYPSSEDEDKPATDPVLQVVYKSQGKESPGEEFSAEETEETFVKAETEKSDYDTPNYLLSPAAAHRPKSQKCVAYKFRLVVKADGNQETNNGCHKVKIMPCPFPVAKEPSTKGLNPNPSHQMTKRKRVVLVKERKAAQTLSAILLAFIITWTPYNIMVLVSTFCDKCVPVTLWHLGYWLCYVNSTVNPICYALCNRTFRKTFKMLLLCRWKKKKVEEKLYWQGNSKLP
# CHRM4 antagonist – blocks acetylcholine activation of human M4 receptor; P08173; CHO-hM4 cells, ACh EC80, Fluo-8 calcium fluorescence; inhibition, % at 3 µM; 360,000 compounds, 0.73% hits; AID 624125;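 active means inhibition above its plate's cutoff, the mean inhibition of sample wells plus 3 SD, cut at about 27% in these data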;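 further: 0% = acetylcholine EC80 with DMSO and 100% = DMSO without agonist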
# M5 ag – CHRM5 agonism in calcium assay; P08912; CHO-K1 hM5 cells, Fluo-8 calcium fluorescence; 0% DMSO wells, 100% maximal acetylcholine response; activation, % at 3 µM; 360,000 compounds, 0.19% hits; AID 624037;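 active means activation above the run's mean over test compounds plus 3 SD, cut at about 23% in these data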;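 further: signal is peak over basal fluorescence ratio across the kinetic read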
# CHRM4 agonist – CHRM4 agonism in calcium assay; activation, % at 3 µM; AID 624127; P08173; CHO-K1 hM4/Gqi5, Fluo-8 calcium fluorescence; vehicle 0%, full acetylcholine response 100%; 360,000 compounds, 0.14% hits;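 active means activation above the run mean over all test wells plus 3 SD, cut at about 32% in these data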;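 further: peak over basal fluorescence ratio per well then scaled between controls; 0% = DMSO wells and 100% = acetylcholine at EC100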
# M5 PAM – positive allosteric modulators of human muscarinic M5 receptor. CHO-K1 hM5, Fluo-8 calcium, ACh EC20 PAM; 0% = ACh EC20, 100% = ACh EC100. activation, % at 3 µM. 360,000 compounds, 0.3% hits. AID 624038;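 active means activation above the run cutoff, the mean activation of all test compounds plus 3 SD, cut at about 18% in these data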
#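 Assay system – human M5 receptor in CHO-K1 cells · Read-out – % activation, ACh-normalized · Technique – Fluo-8 calcium fluorescence · Dosing – single-point, 3 µM nominal · Incubation – Fluo-8 loading 80 min at 37 °C plus 30 min room temperature · Repeats – singlicate, one well per test compound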
# * hit, by the source's call; ! = not confirmed by another sample.
SMILES,M4 PAM,M5 antag,CHRM4 antagonist,M5 ag,CHRM4 agonist,M5 PAM
O=C(Nc1ccc(Cl)cc1)OCCn1nnnc1C(c1ccccc1Cl)N1CCOCC1 (stereo unspecified),-9,-1,-4,1,4,-4
O=C(Nc1cccc(Br)c1)c1ccc2c(c1)SC1=NS(=O)(=O)CCN12,23*,0,-5,1,1,5
O=C(NCc1ccncc1)C(=O)NCC1OCCCN1S(=O)(=O)c1ccc(F)cc1 (stereo unspecified),-5,-4,4,-1,1,7
O=C(c1ccc(F)cc1)N1CCN2C(=O)c3ccccc3C12c1ccccc1 (stereo unspecified),-24,34*,6,-15,18,-35
COc1ccc(N2CCN(C(=O)CSc3nnc4n3C(C)(C)Cc3ccccc3-4)CC2)cc1,4,2,4,-1,0,-2
O=S(=O)(/C=C/C=C/S(=O)(=O)c1ccccc1)c1ccccc1,-6,2,43*,7,6,6
Nc1nc(Nc2ccccc2)sc1C(=O)c1ccccc1,12*,-1,-19,33*,13,9
O=C(Nc1cccc(Cl)c1)Nc1ccc(Br)cc1F,-16,16,25,1,7,-14
CC1(C)NC(=O)N(CC(=O)OCC(=O)Nc2cccc(F)c2)C1=O,3,9,-1,-5,1,37*
Cc1ccc(OCCNC(=O)C2CC(=O)N(Cc3ccccc3)C2)cc1 (stereo unspecified),8,17,0,-1,3,0
C#CCOCCOCCOCCNc1nc(N2CCN(C(=O)CCCCCCCCCCNC(=O)[C@@H](CCC(=O)O)n3cc(CCCCCN)nn3)CC2)nc(N2CCN(C(=O)CCCCCCCCCCNC(=O)[C@H](CO)n3cc(CCCCCN)nn3)CC2)n1,-4,1,7,1,1,-3
c1ccc(CNc2nc(NCc3cccs3)nc3ccsc23)cc1,-14,42*,16,14,40*,-22
Cc1sc(NC(=O)c2cccs2)c(C(N)=O)c1C,18*,-3,-1,0,1,4
O=C(CNS(=O)(=O)c1c(F)cccc1F)NC1CCCc2ccccc21 (stereo unspecified),5,-2,-10,1,1,7
COc1ccc(CCNC(=O)COC(=O)C2CC2)cc1OC,3,-13,-18,0,1,20*
Cc1ccc(-n2cccc2/C=C2/C(=N)N3C(=NC2=O)SN=C3S(C)(=O)=O)cc1Cl,16,28*,31*,2,2,19*
CCCNNC(=O)C(O)(c1ccccc1)c1ccccc1,3,-4,-3,1,0,-4
COc1ccc(N2CC(C(=O)Nc3c4c(nn3-c3ccc(OC)cc3)CS(=O)(=O)C4)CC2=O)cc1 (stereo unspecified),20*,-15,-11,-2,0,-2
COc1ccc(C)cc1S(=O)(=O)N(CC(=O)O)c1ccccc1,-1,-4,-4,-1,1,3
CC1(c2ccc(OC(F)F)cc2)NC(=O)N(CC(=O)NC2CCCCC2)C1=O (stereo unspecified),17,8,-8,5,7,-7
Cn1c(SCC(=O)NCC2CCCO2)nnc1-c1ccco1 (stereo unspecified),13,-8,4,8,1,0
CCOC(=O)c1c(NC(=O)CSc2nnc(-c3cccnc3)n2Cc2ccco2)sc(C)c1C,8,-10,4,-10,-1,19*
CCOC(=O)C1(CCOc2ccccc2)CCN(Cc2ccc(OC)c(O)c2)CC1,-10,9,-7,-24,7,-30
Nc1nc(N)nc(-c2cc(O)ccc2O)n1,8,3,-4,2,1,0
COc1ccccc1NC(=O)C(C)N1C(=O)c2ccccc2C1=O (stereo unspecified),2,-5,-7,2,2,13
SMILES,M4 PAM,M5 antag,CHRM4 antagonist,M5 ag,CHRM4 agonist,M5 PAM
Cc1cc(C)n(-c2nc(Nc3ccccc3)nc(-n3nc(C)cc3C)n2)n1,1,-5,17,1,-1,5
Cc1cc(Oc2cc(N)cc([N+](=O)[O-])c2)ccc1Cl,-2,4,0,-4,-1,-1
COc1ccc(CC(=O)NCCS(=O)(=O)N2CCN(c3ccc(F)cc3)CC2)cc1OC,-4,7,-8,3,9,-10
CC(=O)Nc1ccc(OCCCN2CCC(C(O)(c3ccccc3)c3ccccc3)CC2)cc1,-14,64*,86*,-7,6,-23
CN1CCN(Cc2nc3ccccc3c(=O)n2Cc2nc(-c3ccc4ccccc4c3)cs2)CC1,22*!,12,-2,-9,5,7
COc1cc(C(=O)NCC(=O)NCC2COc3ccccc3O2)cc(OC)c1OC (stereo unspecified),-1,1,0,1,0,0
N#C/C(=C/c1ccc(N2CCOCC2)o1)c1ccc(Br)cc1,-14,19,36*,6,12,-10
Cc1ccsc1C(=O)NNC(=O)CCN1CCN(c2ccccc2)CC1,23*,11,-13,1,0,2
CCn1cc(C(=O)NCCOC)c(=O)c2ccc(C)nc21,-2,0,0,-4,0,-16
COc1ccc(NC(=O)c2cccnc2Nc2ccc(OC)cc2)cc1,-17,4,52*,-4,2,0
CCC(=O)c1ccc(OC(=O)c2ccc(Br)o2)cc1,-10,0,1,36*,33*,-7
Cc1nc2ccccc2cc1OCc1ccc(Cl)cc1,-14,30*,19,6,5,-14
O=C(CCc1nnc(COc2ccccc2)o1)NCc1ccccc1C(F)(F)F,-8,1,-2,1,0,4
CC1=CC(C)(C)N2C(=O)C(=Nc3ccc(O)cc3)c3cccc1c32,23,5,26,38*,0,6
O=C(COc1ccc([N+](=O)[O-])cc1)NNC(=O)Nc1cccc(F)c1,-6,29*,7,0,1,-11
COc1ccc(Oc2c(C)oc3c(CN(C)C)c(O)ccc3c2=O)cc1,-17,2,44*,-8,1,-16
CC(C(=O)Nc1cccnc1)c1ccc([N+](=O)[O-])cc1 (stereo unspecified),-4,-8,0,2,3,1
Cc1cccc(N/C(N)=N/c2nc(C)cc(C)n2)c1,-7,-1,16,14,37*,-12
CCn1c(SCC(=O)NC(=O)c2ccccc2OC)nc2ccccc21,6,-23,-4,0,1,14
COc1ccccc1OC(C)C(=O)Nc1nc(-c2ccc(S(=O)(=O)N3CCOCC3)cc2)cs1 (stereo unspecified),-10,18,6,-2,5,-12

# Assay outcomes deposited in PubChem BioAssay by The Scripps Research Institute Molecular Screening Center.
